Key:
[1] = biological target: Fibroblast growth factor receptor 1 (Homo sapiens, UniProt P11362); experiment: Inhibition of FGFR1
[2] = biological target: Epidermal growth factor receptor (Homo sapiens, UniProt P00533); experiment: Inhibition of EGFR
In short: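 Commercially sourced EGFR enzyme was tested in an AlphaScreen format. Kinase, biotinylated peptide, ATP and inhibitor were combined across 10 wells, typically 0.01 µM to 250 µM inhibitor. Phosphorylation ran for 30 min and was stopped with EDTA. Phosphopeptide was detected with anti-phosphotyrosine acceptor beads and streptavidin donor beads.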

Insulin receptor [3] = biological target: T1, Insulin receptor (Homo sapiens, UniProt P06213)
T1 sequence (P06213 28-758 limits assumed): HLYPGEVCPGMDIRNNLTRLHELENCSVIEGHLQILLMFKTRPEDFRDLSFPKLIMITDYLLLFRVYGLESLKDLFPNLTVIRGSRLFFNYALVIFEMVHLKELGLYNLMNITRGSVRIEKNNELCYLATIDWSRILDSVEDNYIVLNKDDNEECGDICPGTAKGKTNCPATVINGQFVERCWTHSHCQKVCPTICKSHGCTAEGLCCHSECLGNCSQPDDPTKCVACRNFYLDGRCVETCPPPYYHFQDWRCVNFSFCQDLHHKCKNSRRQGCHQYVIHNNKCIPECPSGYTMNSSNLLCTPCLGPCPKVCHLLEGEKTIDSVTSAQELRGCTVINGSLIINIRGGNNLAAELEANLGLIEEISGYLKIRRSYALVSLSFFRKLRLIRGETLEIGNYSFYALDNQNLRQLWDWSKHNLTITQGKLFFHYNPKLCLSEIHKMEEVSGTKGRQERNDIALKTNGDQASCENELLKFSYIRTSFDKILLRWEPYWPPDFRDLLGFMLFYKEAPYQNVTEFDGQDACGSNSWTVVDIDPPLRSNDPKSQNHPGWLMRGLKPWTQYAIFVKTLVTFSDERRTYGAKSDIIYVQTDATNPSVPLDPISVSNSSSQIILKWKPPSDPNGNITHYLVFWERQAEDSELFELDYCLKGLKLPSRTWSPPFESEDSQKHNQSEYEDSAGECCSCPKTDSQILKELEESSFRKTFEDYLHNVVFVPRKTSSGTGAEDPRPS
T1 sequence (P06213 763-1382 limits assumed): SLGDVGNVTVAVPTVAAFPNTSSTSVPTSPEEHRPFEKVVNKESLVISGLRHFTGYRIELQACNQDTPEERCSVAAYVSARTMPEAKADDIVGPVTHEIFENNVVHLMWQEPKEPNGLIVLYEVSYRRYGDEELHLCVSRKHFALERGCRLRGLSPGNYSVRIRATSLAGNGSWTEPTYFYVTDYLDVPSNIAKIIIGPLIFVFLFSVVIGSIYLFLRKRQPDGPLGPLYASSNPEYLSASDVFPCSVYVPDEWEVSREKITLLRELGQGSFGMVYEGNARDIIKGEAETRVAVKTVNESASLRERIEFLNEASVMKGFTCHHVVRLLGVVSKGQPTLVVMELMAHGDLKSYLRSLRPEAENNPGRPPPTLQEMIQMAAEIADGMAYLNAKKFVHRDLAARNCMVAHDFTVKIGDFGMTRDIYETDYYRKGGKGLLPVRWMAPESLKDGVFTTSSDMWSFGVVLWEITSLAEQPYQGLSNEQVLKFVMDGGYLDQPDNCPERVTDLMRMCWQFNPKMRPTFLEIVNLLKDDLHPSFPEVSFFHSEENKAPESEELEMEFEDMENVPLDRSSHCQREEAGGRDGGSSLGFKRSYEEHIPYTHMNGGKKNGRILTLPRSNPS

Insulin receptor [4] = biological target: T1, Insulin receptor; remark: listed apart in the source
[5] = biological target: Proto-oncogene tyrosine-protein kinase Src (Homo sapiens, UniProt P12931); experiment: Inhibition of SRC
Sequence of Proto-oncogene tyrosine-protein kinase Src (P12931 2-536 limits assumed): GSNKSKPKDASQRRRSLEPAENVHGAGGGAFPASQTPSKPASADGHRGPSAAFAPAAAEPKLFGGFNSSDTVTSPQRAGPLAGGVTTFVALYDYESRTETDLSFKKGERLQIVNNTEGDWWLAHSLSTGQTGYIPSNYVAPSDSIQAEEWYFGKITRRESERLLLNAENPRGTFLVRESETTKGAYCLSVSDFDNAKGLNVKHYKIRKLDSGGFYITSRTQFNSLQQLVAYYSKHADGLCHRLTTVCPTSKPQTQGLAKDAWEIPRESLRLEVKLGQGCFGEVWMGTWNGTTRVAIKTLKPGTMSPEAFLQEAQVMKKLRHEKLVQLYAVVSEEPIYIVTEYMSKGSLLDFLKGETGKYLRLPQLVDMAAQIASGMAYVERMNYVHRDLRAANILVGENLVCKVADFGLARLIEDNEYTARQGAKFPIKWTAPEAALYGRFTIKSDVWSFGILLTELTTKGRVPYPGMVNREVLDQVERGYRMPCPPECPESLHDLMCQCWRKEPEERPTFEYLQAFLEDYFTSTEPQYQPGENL

Sequence of Fibroblast growth factor receptor 1 (P11362 whole entry): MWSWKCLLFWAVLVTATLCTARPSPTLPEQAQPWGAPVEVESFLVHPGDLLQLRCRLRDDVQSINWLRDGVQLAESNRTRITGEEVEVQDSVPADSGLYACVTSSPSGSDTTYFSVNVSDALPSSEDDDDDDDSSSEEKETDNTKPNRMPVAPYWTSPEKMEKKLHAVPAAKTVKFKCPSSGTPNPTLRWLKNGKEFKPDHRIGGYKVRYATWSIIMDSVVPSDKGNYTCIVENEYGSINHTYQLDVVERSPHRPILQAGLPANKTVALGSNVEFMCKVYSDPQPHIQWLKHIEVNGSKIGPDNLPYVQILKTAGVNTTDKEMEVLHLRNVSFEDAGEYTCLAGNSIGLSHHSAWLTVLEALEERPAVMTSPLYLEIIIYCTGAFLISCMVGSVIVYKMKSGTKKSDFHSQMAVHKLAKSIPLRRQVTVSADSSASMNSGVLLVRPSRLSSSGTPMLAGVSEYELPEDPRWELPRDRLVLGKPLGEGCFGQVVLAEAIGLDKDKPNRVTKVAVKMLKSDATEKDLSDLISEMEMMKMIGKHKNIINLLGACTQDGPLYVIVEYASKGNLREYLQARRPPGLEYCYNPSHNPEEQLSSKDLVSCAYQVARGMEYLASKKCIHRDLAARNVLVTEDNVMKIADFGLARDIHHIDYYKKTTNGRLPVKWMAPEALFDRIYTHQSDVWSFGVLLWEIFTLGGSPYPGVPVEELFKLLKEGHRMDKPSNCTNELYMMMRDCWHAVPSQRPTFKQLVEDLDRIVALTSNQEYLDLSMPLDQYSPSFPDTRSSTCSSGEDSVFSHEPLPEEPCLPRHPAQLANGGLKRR
Sequence of Epidermal growth factor receptor (P00533 whole entry): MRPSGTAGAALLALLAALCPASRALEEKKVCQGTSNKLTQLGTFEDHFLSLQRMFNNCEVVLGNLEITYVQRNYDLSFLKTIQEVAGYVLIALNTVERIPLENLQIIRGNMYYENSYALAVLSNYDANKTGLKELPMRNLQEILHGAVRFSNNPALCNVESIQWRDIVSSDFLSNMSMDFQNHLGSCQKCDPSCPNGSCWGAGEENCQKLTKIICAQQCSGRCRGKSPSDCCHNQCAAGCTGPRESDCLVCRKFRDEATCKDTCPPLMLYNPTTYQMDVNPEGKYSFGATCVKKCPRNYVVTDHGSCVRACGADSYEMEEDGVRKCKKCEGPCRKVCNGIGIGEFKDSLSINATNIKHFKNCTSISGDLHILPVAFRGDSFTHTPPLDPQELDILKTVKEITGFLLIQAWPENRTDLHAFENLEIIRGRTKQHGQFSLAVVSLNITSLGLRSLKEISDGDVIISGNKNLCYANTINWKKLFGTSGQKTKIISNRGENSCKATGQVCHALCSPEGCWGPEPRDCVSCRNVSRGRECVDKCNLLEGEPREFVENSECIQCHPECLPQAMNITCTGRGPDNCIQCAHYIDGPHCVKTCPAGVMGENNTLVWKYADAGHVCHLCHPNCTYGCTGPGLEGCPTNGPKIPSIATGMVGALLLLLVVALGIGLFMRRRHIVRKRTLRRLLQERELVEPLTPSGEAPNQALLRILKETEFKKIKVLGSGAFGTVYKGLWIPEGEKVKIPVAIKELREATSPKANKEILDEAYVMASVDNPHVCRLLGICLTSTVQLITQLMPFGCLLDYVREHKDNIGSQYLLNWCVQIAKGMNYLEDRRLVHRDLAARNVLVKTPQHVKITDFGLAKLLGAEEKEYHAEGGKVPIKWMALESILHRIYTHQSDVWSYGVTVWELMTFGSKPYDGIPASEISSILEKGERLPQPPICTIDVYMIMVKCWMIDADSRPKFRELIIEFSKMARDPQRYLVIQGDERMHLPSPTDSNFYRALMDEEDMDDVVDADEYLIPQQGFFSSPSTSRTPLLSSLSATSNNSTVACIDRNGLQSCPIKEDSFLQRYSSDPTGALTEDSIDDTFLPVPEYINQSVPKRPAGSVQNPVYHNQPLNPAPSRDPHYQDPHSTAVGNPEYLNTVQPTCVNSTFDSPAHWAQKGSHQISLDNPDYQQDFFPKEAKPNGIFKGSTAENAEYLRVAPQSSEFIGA

Row | Compound | IC50 [1] | other results
1 | Cc1ccc2[nH]c(=O)c(-c3nc4ccc(Cl)cn4c3NCC3CCCO3)cc2c1 (stereo not given) | Not Active | 
2 | COc1cc(/C=C2\NC(=S)NC2=O)ccc1OCCCOc1cccc(C)c1 | Not Active | 
3 | O=C1C(Nc2ccccc2)=CC(c2cccc([N+](=O)[O-])c2)N1c1ccccc1 (stereo not given) | Not Active | 
4 | O=C(NCc1n[nH]c(=O)c2ccccc12)c1ccc(Br)o1 | Not Active | 
5 | Cc1ccc2[nH]c(=O)c3cc(C(=O)N4CCN(c5ccccn5)CC4)sc3c2c1 | Not Active | 
6 | COc1cc(/C=C2\NC(=S)NC2=O)ccc1OCCCOc1cc(C)cc(C)c1 | Not Active | 
7 | COc1cccc(-c2nc(=O)c3c4c(sc3[nH]2)CC(C)CC4)c1 (stereo not given) | Not Active | 
8 | COc1cc(/C=C2\NC(=S)NC2=O)ccc1OCCCOc1cccc(Cl)c1 | Not Active | 
9 | COc1cc(-c2nc3sc4cc(C)ccc4c3c(=O)[nH]2)ccc1OCC(=O)O |  | IC50 ([1]; read-out: IC50): 4 µM
10 | O=C(CSc1nc2c(c(=O)[nH]1)C1CCCCC1S2)NCc1ccco1 (stereo not given) | Not Active | 
11 | COc1cc(-c2nc(=O)c3c([nH]2)sc2ccc(C)cc23)ccc1OCC(=O)O |  | IC50 [2]: 2.4 µM; IC50 (Insulin receptor [3]): Not Active
12 | COc1cc(C2C=C(Nc3ccccc3)C(=O)N2c2ccccc2)ccc1O (stereo not given) | Not Active | 
13 | Cc1ccc(SCCNC(=O)COC(=O)Cc2n[nH]c(=O)c3ccccc23)cc1 | Not Active | 
14 | C/C(=N\CC1CCCO1)C1C(=O)NC(=O)N(c2ccc(C)cc2)C1=O (stereo not given) | Not Active | 
15 | CCc1ccc2c(c1)sc1[nH]c(-c3ccc(OCC(=O)O)c(OC)c3)nc(=O)c12 |  | IC50 ([1]; read-out: IC50): 5.5 µM
16 | CC(=O)Nc1nc(-c2ccc(Cl)c(Cl)c2)nc2c1c(=O)oc1ccccc12 | Not Active | 
17 | CCOc1cc(/C=C2\NC(=S)NC2=O)ccc1OCCCOc1cc(C)cc(C)c1 |  | IC50 ([1]; read-out: IC50): 250 µM
18 | CC(C)C(=O)Nc1nc2c(c3c1c(=O)oc1ccccc13)CCCC2 | Not Active | 

Row | Compound | IC50 [1] | other results
19 | Cc1ccc(C2(C)NC(=O)N(Cc3ccc(F)cc3)C2=O)cc1 (stereo not given) | Not Active | 
20 | CCc1ccc(OCCCOc2ccc(/C=C3\SC(=O)NC3=O)cc2)cc1 | Not Active | 
21 | COc1ccc(-c2nc(NC(C)=O)c3c(=O)oc4ccc(Cl)cc4c3n2)cc1 | Not Active | 
22 | O=C(CC1NC(=O)c2ccccc21)NCc1ccco1 (stereo not given) | Not Active | 
23 | COc1ccc(-c2nc(=O)c3c4c(sc3[nH]2)CC(C)CC4)cc1OC (stereo not given) | Not Active | 
24 | CCOC(=O)CNc1ccccc1-c1nc2ccccc2[nH]c1=O | Not Active | 
25 | COc1cc(/C=C2\SC(=N)NC2=O)ccc1OCCCOc1cc(C)cc(C)c1 |  | IC50 [2]: 56 µM; IC50 (Insulin receptor [4]): 47 µM; IC50 [5]: 10 µM; IC50 ([1]; read-out: IC50): 23 µM
26 | O=c1[nH]c2ccc(NCc3cccc(OCc4ccccc4)c3)cc2[nH]1 | Not Active | 
27 | COc1cc(-c2nc3sc4c(c3c(=O)[nH]2)CCC(C)C4)ccc1OCC(=O)O (stereo not given) |  | IC50 ([1]; read-out: IC50): 50 µM
28 | C=C1c2ccccc2NC(=O)N1c1cccc(Cl)c1 | Not Active | 
29 | CC(=O)Nc1nc(-c2ccc(C(C)(C)C)cc2)nc2c1c(=O)oc1ccccc12 | Not Active | 
30 | COc1cc(/C=C2\NC(=S)NC2=O)ccc1OCCCOc1ccc(Cl)cc1 | Not Active | 
31 | COCc1cc(/C=C2\NC(=S)NC2=O)ccc1OCCCOc1cc(C)cc(C)c1 |  | IC50 ([1]; read-out: IC50): 3300 µM
32 | COc1ccc2cc(-c3nc4cccc(C)n4c3NC3CCCC3)c(=O)[nH]c2c1 | Not Active | 
33 | CC(CCc1ccccc1)NC(=O)COC(=O)CC1Sc2ccccc2NC1=O (stereo not given) | Not Active | 
34 | COc1ccc2cc(C3(C)NC(=O)N(Cc4ccc(F)cc4Cl)C3=O)ccc2c1 (stereo not given) | Not Active | 
35 | COc1cc(/C=C2\NC(=S)NC2=O)ccc1OCCCOc1ccccc1Cl | Not Active | 
36 | COc1cc(-c2nc(=O)c3c([nH]2)sc2cc(C(F)(F)F)ccc23)ccc1OCC(=O)O | Not Active | 

Reference: ChEMBL document CHEMBL1156931, “Discovery of novel fibroblast growth factor receptor 1 kinase inhibitors by structure-based virtual screening” (J Med Chem, 2010)
